Experimental data collected from several papers.
Lines come from different studies, so protocols differ.
Target: Serine/threonine-protein kinase 26 (STK26, Homo sapiens, UniProt Q9P289)

Structure (SMILES)	observed	technique	tested at	remaining binding [%]
O=C(NCC1CCOCC1)c1n[nH]cc1NC(=O)c1c(F)cccc1F	binding	competition with immobilised ligand	1 µM	77
CC(=O)c1c(NS(C)(=O)=O)c2cc(-c3ccc(Cl)cc3)c(-c3ccc(Cl)cc3Cl)nc2n(C)c1=O	cell-free assay	competition with immobilised ligand	1 µM	84
Cc1cnc(Nc2ccc(C(=O)N3CCC(N4CCCC4)CC3)cc2)nc1-c1cc2ccccc2s1	binding	competition with immobilised ligand	1 µM	77
COc1ncc2cc3ccccc3nc2c1C#N	cell-free assay	competition with immobilised ligand	5 µM	100
COc1cnc(Nc2cccc(S(N)(=O)=O)c2)nc1N1CCN(c2ccccc2)CC1	binding	competition with immobilised ligand	1 µM	78
O=C(Nc1cccnn1)N1CCC(=Cc2cccc(Oc3ccc(C(F)(F)F)cn3)c2)CC1	cell-free assay	competition with immobilised ligand	1 µM	100
C=CC(=O)N1CCC(C(=O)NCC(=O)N2CCN(c3nc(-c4cnc(N)nc4C(F)F)nc(N4CCOCC4)n3)CC2)CC1	binding	competition with immobilised ligand	1 µM	100
O=C(NCCCN1CCOCC1)c1ccc(Nc2nccc(-c3cc4ccccc4s3)n2)cc1	binding	competition with immobilised ligand	1 µM	87
CNC(=O)[C@@H]1CC[C@@H](n2c(-c3ccc4cnccc4c3)nc3ccc(C(=O)NCc4cccc(C(N)=O)c4)cc32)C1	binding	competition with immobilised ligand	1 µM	100
O=C(c1ccc(Nc2ncc(Cl)c(-c3ccc(Cl)s3)n2)cc1)N1CCC(N2CCCC2)CC1	binding	competition with immobilised ligand	1 µM	30
NS(=O)(=O)c1cc(NC(=O)C2(c3ccccc3Cl)CC2)ccc1Oc1cccc(Cl)c1	cell-free assay	competition with immobilised ligand	1 µM	100
CN1CCN(c2ccc(Nc3nccc(-c4cccc([N+](=O)[O-])c4)n3)cc2C(F)(F)F)CC1	binding	–	10 µM	33
Cc1nc(C2CCN(C(=O)c3ccc(OC(F)(F)F)cc3N)CC2)c2ncc(N3CCN(C)CC3)cc2n1	cell-free assay	competition with immobilised ligand	1 µM	100
FC(F)(F)Oc1cccc(-c2cnc3ccc(-c4ccncc4)nn23)c1	cell-free assay	competition with immobilised ligand	5 µM	59
